# RanGTP-Imp inh = inhibitors of RanGTP-importin-beta interaction, primary screen, biochemical, FRET, CFP-Ran, YFP-importin-beta, homogeneous | Ran GTPase (GTP-bound) - importin-beta complex | cell-free CFP-Ran/YFP-importin-beta FRET ratio | inhibition, % (concentration not given with the values) | 1.1% of 300,000 active;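 active = more than half of the replicate wells show a fall in the fluorescence ratio signal beyond about 16%, limit read from the data, passing the limit was not always enough; inconclusive = exactly half of the replicate wells pass the set limit; inactive = fewer than half of replicates pass the limit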
# Tb hexokinase = Trypanosoma brucei hexokinase 1 inhibitors, primary screen, biochemical, G6PDH-coupled NADH absorbance, MLSCN library; recombinant TbHK1, G6PDH-coupled NADH A340; 0.11% of 220,000 active; inhibition, % at 10 µM; AID 1430, 2008; hexokinase 1 [Trypanosoma brucei];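 active = inhibition of 50% or more in the single-dose primary screen; inactive = inhibition below 50%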
# Runt-CBFb FRET = inhibitors of RUNX1 Runt–CBFb binding, primary screen, biochemical, FRET, Cerulean-Runt, Venus-CBFb, uHTS; Runt-related transcription factor 1 (Homo sapiens) + Core-binding factor subunit beta …; Cerulean-Runt/Venus-CBFb FRET ratio 530/480, 1 h; inhibition, % at 20 µM; 0.46% of 220,000 active;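 active = inhibition over about 50% at 20 µM in the single-dose screen, limit read from the data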
# Target sequence (Q01196 whole entry, looked up): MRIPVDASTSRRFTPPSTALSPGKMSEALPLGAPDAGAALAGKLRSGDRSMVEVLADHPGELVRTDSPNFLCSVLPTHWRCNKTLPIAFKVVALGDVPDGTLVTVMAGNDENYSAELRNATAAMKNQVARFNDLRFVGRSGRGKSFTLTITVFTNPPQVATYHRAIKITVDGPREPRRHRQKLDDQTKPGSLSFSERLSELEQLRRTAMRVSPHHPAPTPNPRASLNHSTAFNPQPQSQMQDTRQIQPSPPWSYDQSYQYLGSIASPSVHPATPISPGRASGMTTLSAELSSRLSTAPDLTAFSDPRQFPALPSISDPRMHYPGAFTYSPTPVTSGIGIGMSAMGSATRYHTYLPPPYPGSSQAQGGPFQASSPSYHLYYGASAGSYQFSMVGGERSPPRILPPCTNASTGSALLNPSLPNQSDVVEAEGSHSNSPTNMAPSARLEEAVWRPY
# Target sequence (Q13951 whole entry, looked up): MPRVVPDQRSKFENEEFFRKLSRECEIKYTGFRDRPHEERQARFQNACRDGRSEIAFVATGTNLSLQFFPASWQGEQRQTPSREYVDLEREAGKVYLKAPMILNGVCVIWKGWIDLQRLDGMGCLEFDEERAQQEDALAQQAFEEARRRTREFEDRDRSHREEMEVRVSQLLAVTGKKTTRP
#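 Schedule: protein complex preformed 1 h, compound exposure 1 h, room temperature, dark; test system: Cerulean-labeled Runt domain protein; amount: 100 nM per protein; buffer or medium: Tris 50 mM pH 7.5, KCl, K2SO4, 0.01% BSA; read-out: loss of energy transfer signal; detection: FRET fluorescence; controls: 5 µM unlabeled CBFb as full-inhibition high control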
# Runt-SMMHC FRET = inhibitors of RUNX1 Runt–CBFb-SMMHC binding, primary screen, biochemical, FRET, Cerulean-Runt, Venus-CBFb-SMMHC, uHTS; Runt-related transcription factor 1 (Homo sapiens) + Core-binding factor subunit beta …; Cerulean-Runt/Venus-CBFb-SMMHC FRET ratio 530/480, 1 h; inhibition, % at 20 µM; 0.74% of 220,000 active; AID 1434, 2008;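 active = mean inhibition across duplicate retests at 20 µM reaching about 50%, limit read from the data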;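 note: inhibitors lower the FRET ratio by blocking Runt binding to CBFb-SMMHC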
# Hck Nef HTS = inhibitors of Nef-activated human Hck kinase, primary screen, biochemical, Z-Lyte FRET, 384-well, Hck-YEEI; Tyrosine-protein kinase HCK (Homo sapiens), P08631; Recombinant Hck-YEEI plus Nef, Z-Lyte FRET kinase assay; inhibition, % at 20 µM; 0.68% of 220,000 active; AID 463187, 2010;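 active = Hck-Nef kinase inhibition above about 50%, limit read from the data; inactive = inhibition below that limit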
# YIC counter = YIC intramolecular FRET probe signal interference, dose response, counter-screen for RanGTP-importin-beta inhibitor project, biochemical, fluorescence FRET. IC50, µM. shares compounds with RanGTP-Imp inh. Purified YIC probe, intramolecular FRET ratio YFP/CFP. 40% of 1,000 active;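 active = fitted half-maximal inhibitory concentration no more than tenfold above the top dose tested; inconclusive = flat fit with 30 to 70% activity, or poor fit; inactive = half-maximal concentration beyond tenfold above the top dose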
# Hits are given with their value; n = inactive; u = inconclusive; x = not tested or not shown. Shown are actives, neighbours in structure and some others; about 1.9% of the full set was active somewhere.
SMILES,RanGTP-Imp inh,Tb hexokinase,Runt-CBFb FRET,Runt-SMMHC FRET,Hck Nef HTS,YIC counter
CCOC(=O)c1sc(Nc2nc3cc4c(cc3s2)OCO4)cc1C,n,n,n,n,n,x
C[C@H](NC(=O)C1CCN(S(=O)(=O)c2ccccc2)CC1)C(=O)NCc1ccc(Cl)c(Cl)c1,n,x,x,x,x,x
COc1ccc(NC(=O)c2cc3c(=O)n(C)c4ccccc4c3n2C)cc1OC,n,n,n,n,n,x
CCOC(=O)C1CCN(C(=O)CN2C(=O)CSc3ccc(S(=O)(=O)N4CCOCC4)cc32)CC1,n,x,x,x,x,x
N#C/C(=C\c1ccc(O)c(Br)c1)C(=O)NCc1ccccc1,43,n,104,134,n,20
COc1ccc(C(CNC(=O)c2cc(F)c(F)c(F)c2F)N2CCOCC2)cc1 (centres undefined),19,n,n,n,n,n
Cc1ccccc1CC(=O)N1CCOCC1,n,x,x,x,x,x
N#CC1=C(N)SC(N)=C(C#N)C1c1cccc(Oc2ccccc2)c1,24,n,n,78,n,n
CC(C)(C)CN1CCC(Oc2cccc(C(=O)N3CCNC(=O)C3(C)C)c2)CC1,n,x,x,x,x,x
C/C(=N\NC(=O)c1c(C)nc2ccccn12)c1ccc(O)cc1O,21,x,x,x,x,48
Cc1cc(C(F)(F)F)c(C#N)c(SCC(=O)Nc2nc3ccccc3s2)n1,n,n,n,n,n,x
CCCC(C(=O)Nc1ccc2c(C)cc(=O)oc2c1)c1ccccc1 (centres undefined),n,x,x,x,x,x
COc1ccc(CS(=O)(=O)c2nc(C)cc(C)c2S(C)(=O)=O)cc1,n,n,n,n,n,x
COc1ccc(Nc2nnc(SCC3CCCO3)s2)cc1 (centres undefined),n,n,n,n,n,x
C/C(=N\NC(=O)c1c(C)nc2ccccn12)c1ccccc1F,n,x,x,x,x,x
COCCN1C=C(C(=O)OC)C(c2ccc3c(c2)OCO3)C(C(=O)OC)=C1,n,n,n,n,n,x
CCn1c(=O)n(CC)c2cc(NC(=O)C(C)c3ccccc3)c(Br)cc21 (centres undefined),n,x,x,x,x,x
CC(C)=NNc1nc2c(c(=O)[nH]c(=O)n2C)n1CCc1ccccc1,n,n,n,n,n,x
Cc1ccc2cc(C#N)c(N3CCCN(S(=O)(=O)c4ccc(F)cc4)CC3)nc2c1,18,n,n,n,n,25
O=C(NCCCSc1ccccc1)c1cc(Br)ccc1O,n,x,x,x,x,x
COc1cc(/C=N/NC(=O)c2cc(C)oc2C)ccc1O,24,n,n,n,n,n
Cc1cc(C(=O)N/N=C2\CC(=O)CC(C)(C)C2)n[nH]1,16,n,n,n,n,n
Cc1cc(Cl)c(S(=O)(=O)N2CCCC2)cc1OCC(=O)NC1CCCCC1,24,n,n,n,n,n
CC(C)(C)c1ccc(S(=O)(=O)NCC(=O)N2CCN(C(=O)c3ccco3)CC2)cc1,21,n,n,n,n,n
CCCn1c(SCC(=O)Nc2ccc(NC(C)=O)cc2)nc2c1c(=O)n(C)c(=O)n2C,17,x,x,x,x,n
COc1ccc(C2NCCc3c2[nH]c2ccccc32)cc1COc1ccc(F)cc1 (centres undefined),22,n,n,n,n,n
CCCN1C(=O)/C(=N\OCC(=O)NCC(F)(F)F)c2ccccc21,n,n,n,n,n,x
Cc1c(CC(=O)O)c(=O)oc2c(C)c3occ(-c4ccc(Br)cc4)c3cc12,28,x,x,x,x,n
CCCCc1c(C)c(C#N)c2nc3ccccc3n2c1NCCN(C)C,n,x,x,x,x,x
COc1cc(NC(=O)c2ccc([N+](=O)[O-])cc2)ccc1NC(=O)C(C)C,n,n,n,n,n,x

# Screening results from PubChem BioAssay.
